The values that follow come from ChEMBL document CHEMBL5108018, “Discovery of MDM2-p53 and MDM4-p53 protein-protein interactions small molecule dual inhibitors” (Eur J Med Chem, 2022).

What all share (format): functional, cell-based
The subject of one test is LNCaP. As to the kind of experiment: Antiproliferative activity against human LNCaP cells harboring wild type p53 overexpressing MDM2/4 assessed as inhibition of cell growth incubated for 96 hrs by MTS assay. The essentials: (§1)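 MTS viability: cells seeded 1×10^4/well (HCT116), 3×10^3/well (SJSA-1, LNCaP), 5×10^3/well (MCF-7), treated ~24 h after plating with DMSO-stock compounds serially diluted in medium (final DMSO ≤0.1%). Ten or more concentrations over 1–100 µM, duplicates, ≥3 independent runs. Exposure 48 h (HCT116), 72 h (MCF-7), 96 h (SJSA-1, LNCaP). MTS 0.5 mg/mL added for 15–30 min, A490. IC50 from four-parameter variable-slope fit.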

The next test concerns SJSA-1. The test is described as follows: Antiproliferative activity against human SJSA-1 cells harboring wild type p53 overexpressing MDM2/4 assessed as inhibition of cell growth incubated for 96 hrs by MTS assay. To be noted: SJSA-1, 96 h. The essentials:
as §1

A further test relates to HCT-116. The test is described as follows: Antiproliferative activity against human HCT-116 cells harboring wild type p53 overexpressing MDM2 assessed as inhibition of cell growth incubated for 48 hrs by MTS assay. To be noted: HCT-116, 48 h. An outline of the steps:
as §1
(In general: Formazan colour is commonly taken as a measure of viable cells.)

The test system of a further test is MCF7. The test is described as follows: Antiproliferative activity against human MCF7 cells harboring wild type p53 overexpressing MDM2/4 assessed as inhibition of cell growth incubated for 72 hrs by MTS assay. To be noted: MCF7, 72 h. An outline of the steps:
as §1

Each structure is given as a SMILES string.

With `O=C(Nc1cccc(-n2cccn2)c1)C1=NN(c2ccc(Cl)cc2)C2(C(=O)Nc3cc(Cl)ccc32)C1c1cccc(O)c1` (stereo not given), the IC50 in the test on LNCaP came out at 11.5 µM; with SJSA-1, 17.4 µM; with HCT-116 it was 20.9 µM; in the test with MCF7, 12.4 µM.
Turning to `CCOC(=O)C1=NN(C2CCCCC2)C2(C(=O)Nc3cc(Cl)ccc32)C1c1cccc(Cl)c1F` (stereo not given), the IC50 was 12.6 µM in the test with SJSA-1 and 23.6 µM in the test with HCT-116.
With `O=C(O)C1=NN(C2CCCCC2)C2(C(=O)Nc3cc(Cl)ccc32)C1c1cccc(Cl)c1F` (stereo not given), in the test on HCT-116, the IC50 is > 100 µM.
For `CCOC(=O)C1=NN(C2CCCCC2)C2(C(=O)Nc3cc(Cl)ccc32)C1c1ccc(F)cc1` (stereo not given), the IC50 with HCT-116 is 31.7 µM; with MCF7, 20.2 µM.
With `CC(C)(C)N1N=C(C(=O)NCCO)C(c2cccc(Cl)c2F)C12C(=O)Nc1cc(Cl)ccc12` (stereo not given), in the test with HCT-116, the IC50 was > 50 µM.
Take `O=C(Nc1ccc(O)cc1)C1=NN(c2ccc(Cl)cc2)C2(C(=O)Nc3cc(Cl)ccc32)C1c1cccc(O)c1` (stereo not given): the IC50 amounted to 27.2 µM with HCT-116 and 14.3 µM in the test with MCF7.
On to `CCOC(=O)C1=NN(C2CCCCC2)C2(C(=O)Nc3cc(Cl)ccc32)C1c1ccc(Cl)cc1` (stereo not given), for which, in the test with HCT-116, the IC50 came to 39.1 µM.
Same read-out and setting: next, `CCOC(=O)C1=NN(c2ccccc2)C2(C(=O)Nc3cc(Cl)ccc32)C1c1cccc(F)c1` (stereo not given): 29.9 µM; `O=C(NCCO)C1=NN(c2ccc(Cl)cc2)C2(C(=O)Nc3cc(Cl)ccc32)C1c1cccc(O)c1` (stereo not given): > 50 µM; `CCOC(=O)C1=NN(C2CCCCC2)C2(C(=O)Nc3cc(Cl)ccc32)C1c1cccc(Cl)c1` (stereo not given): 25.5 µM.
With `O=C(NCC1(O)CCC1)C1=NN(c2ccc(Cl)cc2)C2(C(=O)Nc3cc(Cl)ccc32)C1c1cccc(O)c1` (stereo not given), the half-maximal inhibitory concentration (IC50) in the test on HCT-116 came out at 37.2 µM.
Regarding `CCOC(=O)C1=NN(C(C)(C)C)C2(C(=O)Nc3cc(Cl)ccc32)C1c1ccc(Cl)cc1` (stereo not given), the IC50 with HCT-116 was 30.2 µM.
As for `CCOC(=O)C1=NN(C(C)(C)C)C2(C(=O)Nc3cc(Cl)ccc32)C1c1ccc(F)cc1` (stereo not given), in the test with HCT-116, the IC50 amounted to 49.9 µM.
On the same count and under the same terms, next, `CC(C)(C)N1N=C(C(=O)NCCc2ccc(O)cc2)C(c2cccc(Cl)c2F)C12C(=O)Nc1cc(Cl)ccc12` (stereo not given): 30.2 µM; `CCOC(=O)C1=NN(C(C)(C)C)C2(C(=O)Nc3cc(Cl)ccc32)C1c1cccc(Cl)c1F` (stereo not given): 32.1 µM.
Same read-out and setting: next, `CCOC(=O)C1=NN(C(C)(C)C)C2(C(=O)Nc3cc(Cl)c(F)cc32)C1c1cccc(F)c1` (stereo not given): 41.9 µM.
With `CCOC(=O)C1=NN(C(C)(C)C)C2(C(=O)Nc3cc(Cl)ccc32)C1c1cccc(F)c1` (stereo not given), the IC50 with HCT-116 amounted to 44.8 µM.
On to `CC(C)(C)N1N=C(C(=O)O)C(c2cccc(Cl)c2F)C12C(=O)Nc1cc(Cl)ccc12` (stereo not given), for which the IC50 with HCT-116 was > 100 µM.
Turning to `CCOC(=O)C1=NN(c2ccc(Cl)cc2)C2(C(=O)Nc3cc(Cl)ccc32)C1c1cccc(O)c1` (stereo not given), the IC50 in the test on HCT-116 is 33.7 µM.
Still for that read-out and setting: next, `CC(C)(C)N1N=C(C(=O)Nc2ccc(O)cc2)C(c2cccc(Cl)c2F)C12C(=O)Nc1cc(Cl)ccc12` (stereo not given): 34.2 µM.
Regarding `O=C(NCCc1ccc(O)cc1)C1=NN(c2ccc(Cl)cc2)C2(C(=O)Nc3cc(Cl)ccc32)C1c1cccc(O)c1` (stereo not given), the IC50 in the test on HCT-116 was 27 µM.
`CCOC(=O)C1=NN(C(C)(C)C)C2(C(=O)Nc3cc(Cl)c(F)cc32)C1c1cccc(Cl)c1F` (stereo not given): the IC50 in the test with HCT-116 came out at 35.1 µM.
For `CCOC(=O)C1=NN(C2CCCCC2)C2(C(=O)Nc3cc(Cl)ccc32)C1c1cccc(F)c1` (stereo not given), the IC50 was 13.1 µM with LNCaP and 27.5 µM in the test with HCT-116.

By IC50 is commonly meant the point on the concentration scale where inhibition reaches its midpoint.
